# Reference: ChEMBL document CHEMBL1154876, “Synthesis and antimicrobial studies on novel sulfonamides containing 4-azidomethyl coumarin” (2010)
# Key:
# Type in all cases: functional
# Aspergillus niger = assay: Antifungal activity against Aspergillus niger after 48 to 72 hrs by broth microdilution method
# Summary of the method: (§1)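 Test compounds were prepared as 10 mg/ml DMSO stocks and serially diluted twofold in Sabouraud's dextrose broth over 500, 250, 125, 62.5, 31.25, 16, 8, 4, 2 and 1, alongside fluconazole as reference. Plates were inoculated with 1–5 × 10⁴ cfu/ml and held at 25 °C for 48–72 h. The MIC was the lowest concentration showing no visible growth.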
# Mucor = assay: Antifungal activity against Mucor fuscus after 48 to 72 hrs by broth micro dilution method; summary of the method: as §1
# Penicillium chrysogenum = assay: Antifungal activity against Penicillium chrysogenum after 48 to 72 hrs by broth microdilution method; summary of the method: as §1
# Aspergillus fumigatus = assay: Antifungal activity against Aspergillus fumigatus after 48 to 72 hrs by broth microdilution method; summary of the method: as §1
# Escherichia coli = assay: Antibacterial activity against Escherichia coli MTCC 1089 after 18 hrs by broth microdilution method; conditions: MTCC 1089, 18 h
# Pseudomonas aeruginosa = assay: Antibacterial activity against Pseudomonas aeruginosa MTCC 1034 after 18 hrs by broth microdilution method; conditions: MTCC 1034, 18 h
# Candida albicans = assay: Antifungal activity against Candida albicans after 48 to 72 hrs by broth microdilution method; summary of the method: as §1
# Enterococcus faecalis = assay: Antibacterial activity against Streptococcus faecalis MTCC 3382 after 18 hrs by broth microdilution method; conditions: MTCC 3382, 18 h
# Fusarium oxysporum = assay: Antifungal activity against Fusarium oxysporum after 48 to 72 hrs by broth microdilution method; summary of the method: as §1
# Bacillus subtilis = assay: Antibacterial activity against Bacillus subtilis MTCC 297 after 18 hrs by broth microdilution method; conditions: MTCC 297, 18 h
# Klebsiella pneumoniae = assay: Antibacterial activity against Klebsiella pneumoniae MTCC 3384 after 18 hrs by broth microdilution method; conditions: MTCC 3384, 18 h
# Staphylococcus aureus = assay: Antibacterial activity against Staphylococcus aureus MTCC 3160 after 18 hrs by broth microdilution method; conditions: MTCC 3160, 18 h
SMILES,MIC (Aspergillus niger),MIC (Mucor),MIC (Penicillium chrysogenum),MIC (Aspergillus fumigatus),MIC (Escherichia coli),MIC (Pseudomonas aeruginosa),MIC (Candida albicans),MIC (Enterococcus faecalis),MIC (Fusarium oxysporum),MIC (Bacillus subtilis),MIC (Klebsiella pneumoniae),MIC (Staphylococcus aureus)
Cc1cc2oc(=O)cc(CN=[N+]=[N-])c2cc1S(=O)(=O)Nc1ccccc1[N+](=O)[O-],8 µg/mL,8 µg/mL,4 µg/mL,8 µg/mL,> 500 µg/mL,4 µg/mL,250 µg/mL,1 µg/mL,1 µg/mL,62.5 µg/mL,16 µg/mL,1 µg/mL
Cc1cc2oc(=O)cc(CN=[N+]=[N-])c2cc1S(=O)(=O)Nc1ccc(Cl)cc1Cl,250 µg/mL,16 µg/mL,62.5 µg/mL,250 µg/mL,> 500 µg/mL,2 µg/mL,8 µg/mL,1 µg/mL,1 µg/mL,250 µg/mL,2 µg/mL,31.2 µg/mL
Cc1cc2oc(=O)cc(CN=[N+]=[N-])c2cc1S(=O)(=O)Nc1ccc(Br)cc1,> 500 µg/mL,250 µg/mL,16 µg/mL,> 500 µg/mL,> 500 µg/mL,1 µg/mL,125 µg/mL,1 µg/mL,1 µg/mL,> 500 µg/mL,1 µg/mL,16 µg/mL
Cc1ccc(NS(=O)(=O)c2cc3c(CN=[N+]=[N-])cc(=O)oc3cc2C)cc1Cl,16 µg/mL,16 µg/mL,4 µg/mL,16 µg/mL,> 500 µg/mL,1 µg/mL,31.2 µg/mL,8 µg/mL,1 µg/mL,4 µg/mL,8 µg/mL,8 µg/mL
Cc1cc2oc(=O)cc(CN=[N+]=[N-])c2cc1S(=O)(=O)Nc1cc([N+](=O)[O-])ccc1Cl,8 µg/mL,62.5 µg/mL,125 µg/mL,2 µg/mL,> 500 µg/mL,2 µg/mL,4 µg/mL,2 µg/mL,1 µg/mL,125 µg/mL,62.5 µg/mL,2 µg/mL
Cc1cc2oc(=O)cc(CBr)c2cc1S(=O)(=O)Cl,4 µg/mL,1 µg/mL,1 µg/mL,4 µg/mL,125 µg/mL,125 µg/mL,8 µg/mL,16 µg/mL,1 µg/mL,16 µg/mL,125 µg/mL,16 µg/mL
Cc1cc2oc(=O)cc(CN=[N+]=[N-])c2cc1S(=O)(=O)Nc1cccc(Cl)c1,31.2 µg/mL,> 500 µg/mL,2 µg/mL,16 µg/mL,> 500 µg/mL,1 µg/mL,> 500 µg/mL,8 µg/mL,1 µg/mL,16 µg/mL,4 µg/mL,1 µg/mL
Cc1cc2oc(=O)cc(CN=[N+]=[N-])c2cc1S(=O)(=O)Nc1cccc([N+](=O)[O-])c1,8 µg/mL,4 µg/mL,2 µg/mL,8 µg/mL,125 µg/mL,125 µg/mL,16 µg/mL,8 µg/mL,2 µg/mL,8 µg/mL,125 µg/mL,4 µg/mL
Cc1cc2oc(=O)cc(CN=[N+]=[N-])c2cc1S(=O)(=O)Nc1ccc([N+](=O)[O-])cc1,62.5 µg/mL,8 µg/mL,62.5 µg/mL,250 µg/mL,250 µg/mL,1 µg/mL,62.5 µg/mL,4 µg/mL,1 µg/mL,125 µg/mL,2 µg/mL,2 µg/mL
Cc1cc2oc(=O)cc(CN=[N+]=[N-])c2cc1S(=O)(=O)Nc1ccc(Cl)cc1,31.2 µg/mL,16 µg/mL,16 µg/mL,125 µg/mL,> 500 µg/mL,1 µg/mL,8 µg/mL,4 µg/mL,1 µg/mL,16 µg/mL,1 µg/mL,8 µg/mL
Cc1cc2oc(=O)cc(CN=[N+]=[N-])c2cc1S(=O)(=O)Nc1ccc(Cl)c(Cl)c1,16 µg/mL,31.2 µg/mL,2 µg/mL,31.2 µg/mL,> 500 µg/mL,8 µg/mL,16 µg/mL,16 µg/mL,1 µg/mL,2 µg/mL,1 µg/mL,4 µg/mL
Cc1cc2oc(=O)cc(CN=[N+]=[N-])c2cc1S(=O)(=O)Cl,8 µg/mL,2 µg/mL,4 µg/mL,8 µg/mL,125 µg/mL,125 µg/mL,8 µg/mL,31.2 µg/mL,2 µg/mL,31.2 µg/mL,125 µg/mL,4 µg/mL
